Our source for the inhibition and Stability values is ChEMBL document CHEMBL5252656, “Cyclic Peptidic Furin Inhibitors Developed by Combinatorial Chemistry” (ACS Med Chem Lett, 2023).

The target in series [1] is Furin (Homo sapiens) (UniProt P09958). The series can be described thus: Inhibition of recombinant human furin using Pyr-Arg-Thr-Lys-Arg-AMC as substrate at 2.4 nM preincubated for 30 mins followed by substrate addition and measured for 40 mins by microplate reader method. The note with it: time 70.0 min.
Furin (Homo sapiens), sequence (P09958 whole entry): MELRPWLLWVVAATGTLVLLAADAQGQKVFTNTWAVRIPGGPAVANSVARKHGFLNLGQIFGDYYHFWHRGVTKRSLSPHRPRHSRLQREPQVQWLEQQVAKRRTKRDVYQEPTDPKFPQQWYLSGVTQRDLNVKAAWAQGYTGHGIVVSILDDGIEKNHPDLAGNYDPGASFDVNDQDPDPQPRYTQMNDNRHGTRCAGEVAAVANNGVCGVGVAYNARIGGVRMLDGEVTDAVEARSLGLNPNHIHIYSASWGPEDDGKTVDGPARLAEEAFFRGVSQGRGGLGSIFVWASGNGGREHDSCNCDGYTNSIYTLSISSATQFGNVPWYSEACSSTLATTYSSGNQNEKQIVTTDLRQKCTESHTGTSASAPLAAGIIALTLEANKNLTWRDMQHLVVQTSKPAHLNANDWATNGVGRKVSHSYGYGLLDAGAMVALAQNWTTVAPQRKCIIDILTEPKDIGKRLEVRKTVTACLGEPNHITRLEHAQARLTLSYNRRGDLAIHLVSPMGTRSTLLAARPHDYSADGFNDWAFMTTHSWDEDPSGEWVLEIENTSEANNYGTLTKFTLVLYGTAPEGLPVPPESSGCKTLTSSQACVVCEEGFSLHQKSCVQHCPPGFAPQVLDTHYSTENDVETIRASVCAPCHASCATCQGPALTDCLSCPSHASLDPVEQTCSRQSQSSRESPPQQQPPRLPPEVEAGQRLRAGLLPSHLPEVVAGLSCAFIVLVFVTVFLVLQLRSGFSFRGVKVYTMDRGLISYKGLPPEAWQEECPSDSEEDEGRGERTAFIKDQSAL
Series [2] has the same target. Description: Inhibition of recombinant human furin using Pyr-Arg-Thr-Lys-Arg-AMC as substrate at 24 nM preincubated for 30 mins followed by substrate addition and measured for 40 mins by microplate reader method. The note with it: time 70.0 min.
Series [3] shares this target. The series can be described thus: Inhibition of recombinant human furin using Pyr-Arg-Thr-Lys-Arg-AMC as substrate at 77 nM preincubated for 30 mins followed by substrate addition and measured for 40 mins by microplate reader method. The note with it: time 70.0 min.
The target is the same in series [4]. Description: Inhibition of human furin in human PANC-1 cells assessed as release of fluorescent AMC using Pyr-Arg-Thr-Arg-AMC as substrate preincubated for 30 mins followed by substrate addition by plate reader analysis. It counts as cell-based. More on the design: concentration or dose not given beside the values. In short, it runs like this: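 PANC-1 lysate (DMEM/10% FBS culture, protease-inhibitor cocktail extraction) was diluted 10-fold in 100 mM HEPES, 1 mM CaCl2, pH 7.5, then warmed 15 min at 37 °C. Peptide (100 μM final) was added for 30 min at 37 °C, then Pyr-RTR-AMC substrate (100 μM final). AMC release was monitored over time; % inhibition relative to no-inhibitor control.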

Series [5] shares this target. The series can be described thus: Inhibition of human furin in human PANC-1 cells assessed as release of fluorescent AMC using Pyr-Arg-Thr-Arg-AMC as substrate preincubated for 10 mins in presence of SFTI-1 then incubation with ligand for 30 mins followed by substrate addition by plate reader analysis. The class given is cell-based. The note with it: time 40.0 min. The procedure, abridged:
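PANC-1 cells grown in DMEM with 10% FBS and 1% P/S at 37 °C, 5% CO2. Cell lysate was prepared in protease inhibitor cocktail and diluted 10-fold in pH 7.5 HEPES/CaCl2 buffer. It was given SFTI-1 (100 μM final) for 10 min at 37 °C, then peptide (100 μM final) for 30 min, then Pyr-RTR-AMC (100 μM final). AMC release was followed; % inhibition vs no-inhibitor control.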

In series [6] the target is T1, Transmembrane protease serine 6 (Homo sapiens) (UniProt Q8IU80).
T1 sequence (whole entry): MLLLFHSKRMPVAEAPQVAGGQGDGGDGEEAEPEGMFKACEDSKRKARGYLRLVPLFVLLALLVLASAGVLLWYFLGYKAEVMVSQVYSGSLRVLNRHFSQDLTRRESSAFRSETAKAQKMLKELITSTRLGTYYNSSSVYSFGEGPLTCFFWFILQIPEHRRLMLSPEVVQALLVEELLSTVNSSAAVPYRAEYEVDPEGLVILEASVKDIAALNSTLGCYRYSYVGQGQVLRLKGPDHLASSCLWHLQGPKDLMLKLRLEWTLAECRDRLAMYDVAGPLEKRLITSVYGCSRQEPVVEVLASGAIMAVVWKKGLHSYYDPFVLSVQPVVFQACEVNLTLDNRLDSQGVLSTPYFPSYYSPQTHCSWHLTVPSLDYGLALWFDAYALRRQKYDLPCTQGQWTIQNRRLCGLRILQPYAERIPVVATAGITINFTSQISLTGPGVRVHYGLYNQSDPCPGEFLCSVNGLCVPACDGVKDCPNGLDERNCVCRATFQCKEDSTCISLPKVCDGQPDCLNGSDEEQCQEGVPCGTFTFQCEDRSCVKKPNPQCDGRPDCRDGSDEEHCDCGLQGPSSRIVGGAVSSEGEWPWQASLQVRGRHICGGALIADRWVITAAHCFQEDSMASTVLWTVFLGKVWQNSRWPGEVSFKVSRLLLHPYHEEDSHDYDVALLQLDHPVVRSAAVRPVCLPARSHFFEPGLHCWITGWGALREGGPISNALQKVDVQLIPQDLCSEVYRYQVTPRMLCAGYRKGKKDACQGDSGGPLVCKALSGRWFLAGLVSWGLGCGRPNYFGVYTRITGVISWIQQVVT
Description: Inhibition of recombinant human matriptase 2 using Boc-Gln-Ala-Arg-AMC as substrate at 3.85 to 385 nM preincubated for 30 mins followed by substrate addition and measured for 40 mins by microplate reader method. The note with it: dose 3.85-385 nM, time 70.0 min. In short, it runs like this:
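Recombinant human matriptase-2 (1.51 U/mL) in 50 mM Tris-Cl pH 8.3, 150 mM NaCl, 0.01% Triton X-100 was preincubated with compound 30 min at 37 °C. Boc-QAR-AMC (5 μM final) was then added; fluorescence (ex 380/em 450 nm) read ≥40 min. % inhibition vs no-inhibitor control.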

A short description of series [7]: Stability in human serum assessed as parent compound remaining at 1.54 mM and measured after 24 hrs by RP-HPLC analysis. It counts as ADME, cell-free. In short, it runs like this: (§1)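 Peptide stock (1.54 mM) was diluted 10-fold into human serum and held at 37 °C. Samples were taken at 0, 1, 2, 3, 5 and 24 h, precipitated with equal volume acetonitrile and centrifuged 10 min. Supernatant was analysed by RP-HPLC (C18, 10–90% B over 40 min) and MALDI-TOF MS.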

Series [8] is described as follows: Stability in human serum assessed as parent compound remaining at 1.54 mM and measured after 24 hrs by MALDI-MS analysis. The class given is ADME, cell-free. In short, it runs like this:
as §1

Active and inactive are the calls of the source. No cut-off for these calls is given here. Bridge positions count the residues as written; N and C are the ends. Peptide text beside a SMILES is read from it.

As for `CC[C@H](C)[C@@H]1NC(=O)[C@@H]2CCCN2C(=O)[C@@H]2CCCN2C(=O)[C@H]([C@@H](C)CC)NC(=O)[C@H](CO)NC(=O)[C@H](CCCCN)NC(=O)[C@H](CCCCN)NC(=O)[C@@H]2CSSC[C@H](NC1=O)C(=O)N[C@@H](Cc1ccccc1)C(=O)N[C@@H](CCCNC(=N)N)C(=O)N[C@@H](CCCNC(=N)N)C(=O)N2` (cyclo(CFRRCKKSIPPI); disulfide 1-5), the inhibition turned out to be 97.2% at Furin (Homo sapiens) [1], 46.1% at Furin (Homo sapiens) [2] and 3.72% on Furin (Homo sapiens) [3].
Take `CC[C@H](C)[C@@H]1NC(=O)[C@@H]2CCCN2C(=O)[C@@H]2CCCN2C(=O)[C@H]([C@@H](C)CC)NC(=O)[C@H](CO)NC(=O)[C@H](CCCCN)NC(=O)[C@H](CCCCN)NC(=O)[C@@H](NC(=O)[C@H](CCCNC(=N)N)NC(=O)[C@@H](N)CCCCN)CSSC[C@@H](C(=O)N[C@@H](Cc2ccccc2)C(N)=O)NC1=O` (H-KRCKKSIPPICF-NH2; disulfide 3-11): the inhibition is 50.4% on Furin (Homo sapiens) [4] and 34.7% on Furin (Homo sapiens) [5]. Moreover, the inhibition entry in series [6] is “inactive”. The Stability result in series [7] and in series [8] was “Stable” in each case.
For `CC[C@H](C)[C@@H]1NC(=O)[C@@H]2CCCN2C(=O)[C@@H]2CCCN2C(=O)[C@H]([C@@H](C)CC)NC(=O)[C@H](CO)NC(=O)[C@H](CCCCN)NC(=O)[C@H](CCCCN)NC(=O)[C@@H](NC(=O)[C@H](CCCNC(=N)N)NC(=O)[C@H](CCCNC(=N)N)NC(=O)[C@@H](N)CCCCN)CSSC[C@@H](C(=O)N[C@@H](Cc2ccccc2)C(N)=O)NC1=O` (H-KRRCKKSIPPICF-NH2; disulfide 4-12), the inhibition on Furin (Homo sapiens) [1] is 66.5%; on Furin (Homo sapiens) [2] it was 3.98%; at Furin (Homo sapiens) [3], 0.1%.
As for `CC[C@H](C)[C@@H]1NC(=O)[C@@H]2CCCN2C(=O)[C@@H]2CCCN2C(=O)[C@H]([C@@H](C)CC)NC(=O)[C@H](CO)NC(=O)[C@H](CCCCN)NC(=O)[C@H](CCCCN)NC(=O)[C@@H]2CSSC[C@H](NC1=O)C(=O)N[C@@H](Cc1ccccc1)C(=O)N[C@@H](CCCNC(=N)N)C(=O)N[C@@H](CCCNC(=N)N)C(=O)N[C@@H](CCCNC(=N)N)C(=O)N2` (cyclo(RRRCKKSIPPICF); disulfide 4-12), the values for the inhibition at Furin (Homo sapiens) [1], on Furin (Homo sapiens) [4] and on Furin (Homo sapiens) [5] were 34.7%, 58.8% and 45.2%, respectively. Moreover, the inhibition result in series [6] was “inactive”.
For the molecule `CC[C@H](C)[C@@H]1NC(=O)[C@@H]2CCCN2C(=O)[C@@H]2CCCN2C(=O)[C@H]([C@@H](C)CC)NC(=O)[C@H](CO)NC(=O)[C@H](CCCCN)NC(=O)[C@H](CCCCN)NC(=O)[C@@H](NC(=O)[C@H](CCCNC(=N)N)NC(=O)[C@@H](N)CCCNC(=N)N)CSSC[C@@H](C(=O)N[C@@H](Cc2ccccc2)C(N)=O)NC1=O` (H-RRCKKSIPPICF-NH2; disulfide 3-11), the figures for the inhibition on Furin (Homo sapiens) [1], at Furin (Homo sapiens) [2] and at Furin (Homo sapiens) [3] were 63%, 6.02% and 0.2%, respectively.
Turning to `CC[C@H](C)[C@@H]1NC(=O)[C@@H]2CCCN2C(=O)[C@@H]2CCCN2C(=O)[C@H]([C@@H](C)CC)NC(=O)[C@H](CO)NC(=O)[C@H](CCCCN)NC(=O)[C@H]([C@H](C)O)NC(=O)[C@@H]2CSSC[C@H](NC1=O)C(=O)N[C@@H](Cc1ccccc1)C(=O)N1CCC[C@H]1C(=O)N[C@H](C(=O)O)CC(=O)NC(=N)NCCC[C@@H](C(N)=O)C(=O)N2`, the inhibition on Furin (Homo sapiens) [4] amounted to 98.4%.
For the molecule `CC[C@H](C)[C@@H]1NC(=O)[C@@H]2CCCN2C(=O)[C@@H]2CCCN2C(=O)[C@H]([C@@H](C)CC)NC(=O)[C@H](CO)NC(=O)[C@H](CCCCN)NC(=O)[C@H](CCCCN)NC(=O)[C@@H]2CSSC[C@H](NC1=O)C(=O)N[C@@H](Cc1ccccc1)C(=O)N[C@@H](CCCCN)C(=O)N[C@@H](CCCNC(=N)N)C(=O)N[C@@H](CCCNC(=N)N)C(=O)N2` (cyclo(KRRCKKSIPPICF); disulfide 4-12), the results for the inhibition at Furin (Homo sapiens) [1], on Furin (Homo sapiens) [4] and on Furin (Homo sapiens) [5] were 40.2%, 64.8% and 45.9%, respectively. Besides, in series [6], the inhibition entry was “inactive”.
Consider `CC[C@H](C)[C@@H]1NC(=O)[C@@H]2CCCN2C(=O)[C@@H]2CCCN2C(=O)[C@H]([C@@H](C)CC)NC(=O)[C@H](CO)NC(=O)[C@H](CCCCN)NC(=O)[C@H](CCCCN)NC(=O)[C@@H](NC(=O)[C@H](CCCNC(=N)N)NC(=O)[C@H](CCCNC(=N)N)NC(=O)[C@@H](N)CCCNC(=N)N)CSSC[C@@H](C(=O)N[C@@H](Cc2ccccc2)C(N)=O)NC1=O` (H-RRRCKKSIPPICF-NH2; disulfide 4-12), for which the inhibition at Furin (Homo sapiens) [1] is 43.7%; at Furin (Homo sapiens) [4], 68.3%; on Furin (Homo sapiens) [5] it was 46.6%. In series [6], the inhibition entry is “inactive”. Moreover, the Stability entry in series [7] and in series [8] was “Stable” throughout.

As a reminder, the inhibition is the change of the read-out against control, counted positive when it falls.
